Molecules are shown by their SMILES. The source made the active and inactive calls. The calls are words filed in the database; no cut-off is given here.

This is an account of results in ChEMBL document CHEMBL1149106, “Design, synthesis, and evaluation of aza-peptide epoxides as selective and potent inhibitors of caspases-1, -3, -6, and -8” (J Med Chem, 2004).

Chain of Caspase-8 (Homo sapiens) (Q14790 217-374 limits assumed): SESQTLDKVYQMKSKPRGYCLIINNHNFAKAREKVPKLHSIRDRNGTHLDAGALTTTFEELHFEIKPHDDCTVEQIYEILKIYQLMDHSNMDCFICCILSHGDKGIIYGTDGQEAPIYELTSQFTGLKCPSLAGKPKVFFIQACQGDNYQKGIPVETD
Chain of Caspase-8 (Homo sapiens) (Q14790 385-479 limits assumed): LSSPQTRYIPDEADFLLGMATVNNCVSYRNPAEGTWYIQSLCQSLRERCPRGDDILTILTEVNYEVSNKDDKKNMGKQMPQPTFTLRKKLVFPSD

In the first assay the target is T1, Caspase-3 (Homo sapiens) (UniProt P42574).
T1 sequence (whole entry): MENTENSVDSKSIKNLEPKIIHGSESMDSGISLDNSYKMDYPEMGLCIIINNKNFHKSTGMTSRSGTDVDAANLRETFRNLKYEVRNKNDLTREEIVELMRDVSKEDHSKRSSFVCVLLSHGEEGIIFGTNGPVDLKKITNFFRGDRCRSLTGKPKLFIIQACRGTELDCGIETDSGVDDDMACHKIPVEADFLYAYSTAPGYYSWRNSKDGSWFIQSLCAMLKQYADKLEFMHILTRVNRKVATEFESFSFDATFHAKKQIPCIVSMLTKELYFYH
In words: Second-order inhibition rate of caspase-3 was determined by progress curve method. In outline: (§1)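 Caspases-3, -6 and -8 were assayed in 50 mM HEPES, 100 mM NaCl, 0.1% (w/v) CHAPS, 10% (w/v) sucrose and 10 mM DTT, pH 7.4. Substrate: Cbz-DEVD-AFC or Cbz-DEVD-AMC.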
The compound `CC(C)[C@H](NC(=O)OCc1ccccc1)C(=O)NN(CC(=O)O)C(=O)[C@H]1O[C@@H]1c1ccc(Cl)cc1` returned a k2 of 145 M⁻¹ s⁻¹.

Another assay addresses T1, Caspase-3 (Homo sapiens). The assay is described as follows: Second-order inhibition rate of caspase-3 was determined by progress curve method; No inhibition. A digest of the protocol:
as §1
`CCOC(=O)[C@@H]1O[C@H]1C(=O)N(CC(=O)O)NC(=O)[C@H](C)NC(=O)[C@@H](NC(=O)CCc1ccccc1)C(C)C`: the k2 entry was “inactive”.
Still for that read-out and setting: the entry for `CC(C)[C@H](NC(=O)CCc1ccccc1)C(=O)N[C@@H](C)C(=O)NN(CC(=O)O)C(=O)[C@@H]1O[C@H]1C(=O)N[C@@H](Cc1ccccc1)C(N)=O` is “inactive”.
Same read-out and setting: the result for `CC(C)[C@H](NC(=O)CCc1ccccc1)C(=O)N[C@@H](C)C(=O)NN(CC(=O)O)C(=O)[C@@H]1O[C@H]1C(=O)N[C@@H](C)C(=O)NCc1ccccc1` reads “inactive”; that for `CC(C)[C@H](NC(=O)CCc1ccccc1)C(=O)N[C@@H](C)C(=O)NN(CC(=O)O)C(=O)[C@@H]1O[C@H]1C(=O)NCCc1ccccc1`, “inactive”; that for `CC(C)[C@H](NC(=O)CCc1ccccc1)C(=O)N[C@@H](C)C(=O)NN(CC(=O)O)C(=O)[C@@H]1O[C@H]1C(=O)NCc1ccccc1`, “inactive”.
Turning to `CC(C)[C@H](NC(=O)CCc1ccccc1)C(=O)N[C@@H](C)C(=O)NN(CC(=O)O)C(=O)[C@@H]1O[C@H]1C(=O)NCC(O)c1ccccc1` (some centres not stated), the k2 result is “inactive”.

In a further assay the target is T2, Papain (Carica papaya) (UniProt P00784).
T2 sequence (whole entry): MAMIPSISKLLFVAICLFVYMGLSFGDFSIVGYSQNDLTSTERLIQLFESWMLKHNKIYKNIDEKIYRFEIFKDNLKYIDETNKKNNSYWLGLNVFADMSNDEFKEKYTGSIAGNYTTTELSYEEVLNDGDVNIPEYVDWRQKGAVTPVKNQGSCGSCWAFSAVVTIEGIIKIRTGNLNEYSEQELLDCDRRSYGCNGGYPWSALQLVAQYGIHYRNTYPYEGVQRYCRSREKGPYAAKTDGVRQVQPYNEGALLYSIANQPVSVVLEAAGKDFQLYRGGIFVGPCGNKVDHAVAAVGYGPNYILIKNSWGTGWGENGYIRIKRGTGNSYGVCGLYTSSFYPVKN
In words: Tested for inhibition of papain by the compound; NI = No Inhibition.
Turning to `CC(C)[C@H](NC(=O)CCc1ccccc1)C(=O)N[C@@H](C)C(=O)NN(CC(=O)O)C(=O)[C@H]1O[C@@H]1CCc1ccccc1`, the “k obs / 1” value was “inactive”.

The target of a further assay is Caspase-8 (Homo sapiens) (UniProt Q14790). The assay is described as follows: Second-order inhibition rate of caspase-8 was determined by progress curve method; No inhibition. A digest of the protocol:
as §1
Consider `CCOC(=O)[C@@H]1O[C@H]1C(=O)N(CC(=O)O)NC(=O)[C@H](C)NC(=O)[C@@H](NC(=O)CCc1ccccc1)C(C)C`, for which the k2 entry was “inactive”.
As for `CC(C)[C@H](NC(=O)CCc1ccccc1)C(=O)N[C@@H](C)C(=O)NN(CC(=O)O)C(=O)[C@@H]1O[C@H]1C(=O)N[C@@H](Cc1ccccc1)C(N)=O`, the k2 entry is “inactive”.
For `CC(C)[C@H](NC(=O)CCc1ccccc1)C(=O)N[C@@H](C)C(=O)NN(CC(=O)O)C(=O)[C@@H]1O[C@H]1C(=O)N[C@@H](C)C(=O)NCc1ccccc1`, the k2 entry was “inactive”.
The same measure, in the same setting: the result for `CC(C)[C@H](NC(=O)OCc1ccccc1)C(=O)NN(CC(=O)O)C(=O)[C@H]1O[C@@H]1c1ccc(Cl)cc1` reads “inactive”.
On the same count and under the same terms, the result for `CC(C)[C@H](NC(=O)CCc1ccccc1)C(=O)N[C@@H](C)C(=O)NN(CC(=O)O)C(=O)[C@@H]1O[C@H]1C(=O)NCCc1ccccc1` reads “inactive”.
On the same count and under the same terms, the entry for `CC(C)[C@H](NC(=O)CCc1ccccc1)C(=O)N[C@@H](C)C(=O)NN(CC(=O)O)C(=O)[C@@H]1O[C@H]1C(=O)NCc1ccccc1` is “inactive”.
Regarding `CC(C)[C@H](NC(=O)CCc1ccccc1)C(=O)N[C@@H](C)C(=O)NN(CC(=O)O)C(=O)[C@@H]1O[C@H]1C(=O)NCC(O)c1ccccc1` (some centres not stated), the k2 entry was “inactive”.

The target of a further assay is Cathepsin B (Homo sapiens) (UniProt P07858). In words: Tested for inhibition of cathepsin B by the compound; NI = No Inhibition.
Consider `CC(C)[C@H](NC(=O)CCc1ccccc1)C(=O)N[C@@H](C)C(=O)NN(CC(=O)O)C(=O)[C@H]1O[C@@H]1CCc1ccccc1`, for which the “k obs / 1” value is “inactive”.

For the next assay, the target named is T3, Caspase-1 (Homo sapiens) (UniProt P29466).
T3 sequence (whole entry): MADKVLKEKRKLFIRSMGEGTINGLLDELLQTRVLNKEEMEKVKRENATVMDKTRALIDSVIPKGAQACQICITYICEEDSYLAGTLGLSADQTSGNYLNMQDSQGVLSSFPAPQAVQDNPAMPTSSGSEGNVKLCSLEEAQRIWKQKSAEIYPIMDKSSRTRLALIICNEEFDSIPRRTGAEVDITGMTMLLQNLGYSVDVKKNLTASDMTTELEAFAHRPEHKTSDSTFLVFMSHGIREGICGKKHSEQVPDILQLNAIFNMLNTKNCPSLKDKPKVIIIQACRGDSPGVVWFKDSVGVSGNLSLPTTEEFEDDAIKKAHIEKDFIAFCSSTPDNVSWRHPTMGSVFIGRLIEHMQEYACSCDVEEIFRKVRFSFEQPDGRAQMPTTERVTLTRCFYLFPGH
In words: Second-order inhibition rate of caspase-1 was determined by progress curve method. In outline: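 Caspase-1 assay buffer: 100 mM HEPES, 0.5 mM EDTA, 20% (v/v) glycerol, 5 mM DTT, pH 7.5. Substrate: Ac-YVAD-AMC.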
Compound `CCOC(=O)[C@@H]1O[C@H]1C(=O)N(CC(=O)O)NC(=O)[C@H](C)NC(=O)[C@@H](NC(=O)CCc1ccccc1)C(C)C` showed a k2 of 6290 M⁻¹ s⁻¹.
Consider `CC(C)[C@H](NC(=O)CCc1ccccc1)C(=O)N[C@@H](C)C(=O)NN(CC(=O)O)C(=O)[C@@H]1O[C@H]1C(=O)N[C@@H](Cc1ccccc1)C(N)=O`, for which the k2 stood at 330 M⁻¹ s⁻¹.
Still for that read-out and setting: the figure for `CC(C)[C@H](NC(=O)CCc1ccccc1)C(=O)N[C@@H](C)C(=O)NN(CC(=O)O)C(=O)[C@@H]1O[C@H]1C(=O)N[C@@H](C)C(=O)NCc1ccccc1` is 270 M⁻¹ s⁻¹; for `CC(C)[C@H](NC(=O)CCc1ccccc1)C(=O)N[C@@H](C)C(=O)NN(CC(=O)O)C(=O)[C@H]1O[C@@H]1CCc1ccccc1` it is 300 M⁻¹ s⁻¹.
Same read-out and setting: the result for `CC(C)[C@H](NC(=O)CCc1ccccc1)C(=O)N[C@@H](C)C(=O)NN(CC(=O)O)C(=O)[C@@H]1O[C@H]1C(=O)NCCc1ccccc1` reads 950 M⁻¹ s⁻¹; that for `CC(C)[C@H](NC(=O)CCc1ccccc1)C(=O)N[C@@H](C)C(=O)NN(CC(=O)O)C(=O)[C@@H]1O[C@H]1C(=O)NCc1ccccc1`, 1630 M⁻¹ s⁻¹.
Same read-out and setting: the figure for `CC(C)[C@H](NC(=O)CCc1ccccc1)C(=O)N[C@@H](C)C(=O)NN(CC(=O)O)C(=O)[C@@H]1O[C@H]1C(=O)NCC(O)c1ccccc1` (some centres not stated) is 400 M⁻¹ s⁻¹.

For a further assay, the system named is Cathepsin B. The assay is described as follows: Tested for inhibition of cathepsin B by the compound; NI = No Inhibition.
`CC(C)[C@H](NC(=O)CCc1ccccc1)C(=O)N[C@@H](C)C(=O)NN(CC(=O)O)C(=O)[C@H]1O[C@@H]1CCc1ccccc1`: the “k obs / 1” value is “inactive”.

The target in another assay is T4, Caspase-6 (Homo sapiens) (UniProt P55212).
T4 sequence (whole entry): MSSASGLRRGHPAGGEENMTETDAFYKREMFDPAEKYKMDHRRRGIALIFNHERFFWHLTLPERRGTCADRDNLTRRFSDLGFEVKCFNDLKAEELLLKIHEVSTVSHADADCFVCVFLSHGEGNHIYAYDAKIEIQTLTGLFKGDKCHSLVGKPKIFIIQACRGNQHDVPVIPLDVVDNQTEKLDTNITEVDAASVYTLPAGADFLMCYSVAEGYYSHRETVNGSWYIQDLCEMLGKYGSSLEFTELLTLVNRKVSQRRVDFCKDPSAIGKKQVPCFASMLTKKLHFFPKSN
In words: Second-order inhibition rate of caspase-6 was determined by progress curve method; No inhibition. A digest of the protocol:
as §1
Regarding `CCOC(=O)[C@@H]1O[C@H]1C(=O)N(CC(=O)O)NC(=O)[C@H](C)NC(=O)[C@@H](NC(=O)CCc1ccccc1)C(C)C`, the k2 entry was “inactive”.
The same measure, in the same setting: the result for `CC(C)[C@H](NC(=O)CCc1ccccc1)C(=O)N[C@@H](C)C(=O)NN(CC(=O)O)C(=O)[C@@H]1O[C@H]1C(=O)N[C@@H](Cc1ccccc1)C(N)=O` reads “inactive”; that for `CC(C)[C@H](NC(=O)CCc1ccccc1)C(=O)N[C@@H](C)C(=O)NN(CC(=O)O)C(=O)[C@@H]1O[C@H]1C(=O)N[C@@H](C)C(=O)NCc1ccccc1`, “inactive”.
Consider `CC(C)[C@H](NC(=O)OCc1ccccc1)C(=O)NN(CC(=O)O)C(=O)[C@H]1O[C@@H]1c1ccc(Cl)cc1`, for which the k2 entry is “inactive”.
Consider `CC(C)[C@H](NC(=O)CCc1ccccc1)C(=O)N[C@@H](C)C(=O)NN(CC(=O)O)C(=O)[C@@H]1O[C@H]1C(=O)NCCc1ccccc1`, for which the k2 entry was “inactive”.
On the same count and under the same terms, the entry for `CC(C)[C@H](NC(=O)CCc1ccccc1)C(=O)N[C@@H](C)C(=O)NN(CC(=O)O)C(=O)[C@@H]1O[C@H]1C(=O)NCc1ccccc1` is “inactive”; for `CC(C)[C@H](NC(=O)CCc1ccccc1)C(=O)N[C@@H](C)C(=O)NN(CC(=O)O)C(=O)[C@@H]1O[C@H]1C(=O)NCC(O)c1ccccc1` (some centres not stated) it is “inactive”.

Test system in a further assay: not listed separately
In words: Tested for inhibition of chymotrypsinogen by the compound; NI = No Inhibition.
On to `CC(C)[C@H](NC(=O)CCc1ccccc1)C(=O)N[C@@H](C)C(=O)NN(CC(=O)O)C(=O)[C@H]1O[C@@H]1CCc1ccccc1`, for which the “k obs / 1” value was “inactive”.
